Laboratory results from the RNAGym collection of RNA variant scans (doi:10.1126/science.aae0568).
Variants at the floor of the assay were thinned out.

B1: tRNA (parent)
chain: GUUCCGUUGGCGUAAUGGUAACGCGUCUCCCUCCUAAGGAGAAGACUGCGGGUUCGAGUCCCGUACGGAACG

Variants of: B1
Assay: yeast fitness relative to wild type (ratio to wild type); higher = fitter; tRNA-Arg(CCU), competitive growth, 37 C, YPD
Summary of the method: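 Changes in genotype frequencies gave Darwinian fitness relative to wild type. Frequencies were read by 100-nucleotide paired-end sequencing of gene amplicons before and after pooled Saccharomyces cerevisiae strains, carrying tRNA-Arg(CCU) gene variants at the native locus, were competed in YPD at 37°C for 24 hours in six replicates. A genotype was kept only with ≥ 100 starting reads, and estimates < 0.5 were set to 0.5.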

Row | Variant | yeast fitness
1 | C24U A69U A70C | 0.756
2 | G44C G52A U59C U64G | 0.553
3 | A21G U53G | 0.647
4 | U2G C55U | 0.667
5 | C4A U16G C24U G48A | 0.643
6 | U28G U32A G38C A43G | 0.551
7 | C11U G56C A57U C60U | ≤ 0.5
8 | U2A U16G G23C C31U A36U U59A | ≤ 0.5
9 | U3G C5U G39A C49U | ≤ 0.5
10 | C11G C24U A42U A43U | 0.653
11 | G6C C33A A40G A57U | ≤ 0.5
12 | G6C A14G A20C G52A U64A G67A | ≤ 0.5
13 | U3A C55U G56C | ≤ 0.5
14 | G9C G51C C62G | ≤ 0.5
15 | U35C U59C A69U | 0.749
16 | C4A A69C | 0.863
17 | A15G C31G U35C A57U | ≤ 0.5
18 | G17A C34A C55G | ≤ 0.5
19 | A14C A57U | 0.52
20 | G25C A40G A57C A69U A70C | ≤ 0.5
21 | G6A A21U A45U G48C A57C G67U | ≤ 0.5
22 | U35A A43C C46U | ≤ 0.5
23 | C5A G18A C61G U64C | ≤ 0.5
24 | C5A C46A G56C | ≤ 0.5

Row | Variant | yeast fitness
25 | U2G G48A G58C C61A | ≤ 0.5
26 | C34U A36G | 0.696
27 | U3A C4U A37G A40U | ≤ 0.5
28 | C5G A45C C66G | ≤ 0.5
29 | A14G A20G | 0.883
30 | A14G U26C | 0.879
31 | C5G A45G A69U | 0.688
32 | G10C C29U C46A A69U | 0.59
33 | G23C G67C | 0.58
34 | C29A C62U U64C | 0.554
35 | A36C C55U A65C | 0.632
36 | C4A A20U C34A G63C G67C A69U | ≤ 0.5
37 | C31G C66G A69G | 0.545
38 | G6A A45G A70C | 0.856
39 | A15G A36C C46A C66U | ≤ 0.5
40 | G39A G68C A70G | ≤ 0.5
41 | C11U U13C A14G C24A A43C G50C C60G | ≤ 0.5
42 | A20G C49U A69U | 0.779
43 | G9C C34U | 0.776
44 | A36U G50A A69U | ≤ 0.5
45 | C27U C33A C60U C62G | ≤ 0.5
46 | A15U G18A U35C G58A | ≤ 0.5
47 | C11A A20G | 0.556
48 | A14U G17A G23A G68C | ≤ 0.5

Row | Variant | yeast fitness
49 | A20U G38A A70G | 0.516
50 | G17C U28A C30A C31A C60G A65G | ≤ 0.5
51 | C22G C55A | 0.712
52 | A36C A37U G50C | 0.576
53 | C27G A36G A40G A69C | ≤ 0.5
54 | C5A G12C C34U A37G | 0.562
55 | G9A G10A C31G G44A | ≤ 0.5
56 | U8C A20U A21U U26G C31A A45U | 0.54
57 | C27A C66G | 0.673
58 | G17A C22U A43U | 0.639
59 | A14U C30U U53A | ≤ 0.5
60 | C46U C55A G56C | 0.561
61 | U13A A14G | 0.843
62 | C29U A37G A65U | ≤ 0.5
63 | A40G G67A | 0.754
64 | C11U C29A | 0.824
65 | A15U C24U A37U | ≤ 0.5
66 | C30U G68A | 0.744
67 | U7A G39C C46G C49U C62U | ≤ 0.5
68 | U3C G9A A20C C29U G50C U59G C62U G68A | ≤ 0.5
69 | A14G A65G A70U | 0.566
70 | G17A C30U A36C A43C | ≤ 0.5
71 | C4U C27U A57U | 0.532
72 | A45C A65U | 0.833

Row | Variant | yeast fitness
73 | A15C C31G C49U | 0.638
74 | U3A C11G G17C C24G C46A G68C | 0.553
75 | U8G U13A C34G | ≤ 0.5
76 | A14U A36U A69U | 0.629
77 | C11G G25A C30U A37C C46U | 0.568
78 | C33G G44C | 0.735
79 | U7A G10A A40G C60U | ≤ 0.5
80 | C34U G39A U47C G56A | ≤ 0.5
81 | U13C G23C A70G | 0.585
82 | A21C A37C C55G G58A | ≤ 0.5
83 | G9C C27U A40U A65G | ≤ 0.5
84 | C33G C34U U53C C61U | ≤ 0.5
85 | C33A G38C G50A | ≤ 0.5
86 | G17A A21C C29U G48A | 0.652
87 | C5U A14U C49G A65U | ≤ 0.5
88 | U16A G39A C60G A70G | ≤ 0.5
89 | C5U A36G A65G A70C | ≤ 0.5
90 | C31A C33U C49U | ≤ 0.5
91 | U3C C29U | 0.844
92 | U16A A57U | 0.732
93 | U28A A40U C62A | 0.943
94 | G12C G67A A69C | ≤ 0.5
95 | U7A A20G C49G G67A | ≤ 0.5
96 | G6A U13G A36U C46G C62A | ≤ 0.5

Row | Variant | yeast fitness
97 | G10C C31U U35G C62U | ≤ 0.5
98 | C5A C29A A45U C62G C66G | ≤ 0.5
99 | C24G A70U | 0.639
100 | A14U G23U U59A | ≤ 0.5
101 | A37G A57C | 0.545
102 | C5G U8C G10C G52A | ≤ 0.5
103 | U8G C33A A37U G38C | 0.529
104 | C27U C31U | 1.07
105 | A14C U28A | 0.618
106 | C31G A36G | 0.783
107 | C46U G58A | 0.985
108 | U13A C33A A36U | 0.544
109 | G38A A42U | 0.661
110 | U8C A15G G25A C49U A65U | ≤ 0.5
111 | C5U C31G A45U C62U | 0.629
112 | C34U G56C | 0.51
113 | A40G A42U C49A | ≤ 0.5
114 | A15G G17A A65G | ≤ 0.5
115 | A14G C49U U64A | 0.537
116 | C5A U26A | 0.717
117 | G12A G25A G56A | 0.599
118 | G41C A45G | 0.778
119 | U54G C60U | ≤ 0.5
120 | G44C G67A | 0.722

Row | Variant | yeast fitness
121 | A14U U28C C49U G50A C61G A69C | 0.621
122 | A15U G23C A45U C62A | ≤ 0.5
123 | C27U A43C U59A | 0.645
124 | A21C U26G A43C | ≤ 0.5
125 | C30G A37U | 0.615
126 | C5A | 0.995
127 | A21U C55U | 0.607
128 | G6A U8A C11U | ≤ 0.5
129 | C11A A20U C30G A45C G48A | ≤ 0.5
130 | C4A C5G G39C | ≤ 0.5
131 | A15U U64G A69U | ≤ 0.5
132 | A20G A45U G67C | 0.613
133 | C4U U47G | 0.616
134 | G12A A65C C66U G67U | 0.612
135 | U28A A40U C49U C60A G63A | ≤ 0.5
136 | A15C A21U C24A C33A C61U | ≤ 0.5
137 | A21G G23A C34G A36U A57C C66U | ≤ 0.5
138 | C4G C27G C34U A37C C55U | ≤ 0.5
139 | U47C A57G | 0.921
140 | C27U A70G | 0.988
141 | U7A U16A | 0.743
142 | A15U C22G G52C A65C | ≤ 0.5
143 | U26C U47C | 0.952
144 | U13C A15G A65C | 0.583

Row | Variant | yeast fitness
145 | G48C G51C U59A | ≤ 0.5
146 | A43G C49U A69C | 0.6
147 | U16C U54C G63A | 0.501
148 | U13C C27U A69U | 0.648
149 | C5G A15C A42C G52A U53A | ≤ 0.5
150 | G9A G12A C27G | ≤ 0.5
151 | U2C U7A G68A | ≤ 0.5
152 | U13A A21C A42G C62A A69U | ≤ 0.5
153 | C34A A69C | 0.752
154 | C5A G17C G18C C60U | ≤ 0.5
155 | C46G G50A C62A | 0.603
156 | A15U G67A A69U | 0.558
157 | C22A U28A G39C | ≤ 0.5
158 | G18A G50A C62G | ≤ 0.5
159 | C5G A21U C33U G50A | 0.835
160 | C5U A21G G67A | 0.629
161 | C29A A42G C61G | 0.533
162 | C5U C11U C33G A43C | ≤ 0.5
163 | G12C U53A C61U C62A | ≤ 0.5
164 | G25C C31U U35C | 0.53
165 | A15G A36C C46A A65G | ≤ 0.5
166 | A14U G23U G67C | ≤ 0.5
167 | A37U C55U C61G A65U A70U | ≤ 0.5
